Publication PMC2819108 (Bioorganic & medicinal chemistry, 2009)

Key:
[1] = system: MCF-7 human breast carcinoma cells; test: MCF-7 cell proliferation assay; format: cell-based; details: relative to CA-4
[2] = system: A-10 cells; test: Loss of microtubules in A-10 cells; format: cell-based; details: 20 μM compound; Fig. 2
[3] = system: MCF-7 cells; test: Cell cycle assay; format: cell-based, human; details: up to 5 μM; 48 h treatment; Fig. 3
Outline: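 MCF-7 cells at 2×10^5 cells/ml were seeded in DMEM with 5% fetal calf serum and left overnight at 37 °C to attach. Different concentrations of test compound were then added. After 48 h of treatment, cell-cycle distribution was measured by flow cytometry.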

[4] = system: rat thoracic aorta rings; test: Aortic ring assay; details: 5 μM; day 6; Fig. 5
Outline: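 Thoracic aortas from normal 1–2-month-old rats were excised into ice-cold PBS, cleaned of fibroadipose tissue, and cut into 1–1.5 mm cross-sections. Sections were washed five times in PBS, embedded in Matrigel on coverslips, and held 15 min at 37 °C, 5% CO2. EBM2 containing test compound (1–100 µM) was then added. Sprouting was examined on day 6 against an untreated control.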

[5] = system: HUVEC (human umbilical vein endothelial cells); test: Angiogenesis assay in vitro; format: cell-based; details: 1 μM; 16 h treatment; Fig. 4
Outline: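 HUVEC (1×10^5 cells) seeded on Matrigel in EBM-2 medium and treated with the test compound over several dose ranges (figure panels: 1 and 10 µM, with untreated control). Tube formation was observed after 16 h of treatment.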

[6] = system: 54 human cancer cell lines; test: NCI human cancer cell proliferation assay; format: cell-based; details: 48 h, read-out: GI50 in 16 of the 54 cell lines
Outline: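 The NCI human tumour cell line panel was exposed to test compound at five concentrations in 10-fold serial dilution for 48 h. Growth inhibition was read as total cell protein by sulforhodamine B assay. GI50 was calculated from log dose-response curves.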

| Structure (SMILES) | fold less active than CA-4 as inhibitor of MCF-7 cell growth [1] | effect on interphase microtubule network of A-10 cells [2] | effect on MCF-7 cell cycle (G2/M phase arrest) [3] | functional angiogenesis in aortic ring assay (sprout formation) [4] | HUVEC tube formation [5] | GI50 [6] [nM] |
| --- | --- | --- | --- | --- | --- | --- |
| COc1ccc(/C=C/C(=O)c2cc(OC)c(OC)c(OC)c2)cc1O [compound 6, (2E)-3-(3-Hydroxy-4-methoxyphenyl)-1-(3,4,5-trimethoxyphenyl) prop-2-en-1-one] | 3–4 fold | complete disappearance of the microtubule network |  |  |  |  |
| COc1ccc(/C=C/C(=O)c2cc(OC)c(OC)c(OC)c2)cc1B(O)O [compound 4, 2-Methoxy-5-[(1E)-3-oxo-3-(3,4,5-trimethoxyphenyl)prop-1-en-1-yl]boronic acid] |  | extensive thinning of the network of microtubules | did not cause significant G2/M phase arrest | dramatically inhibited functional angiogenesis | significantly inhibited the tube formation | 10 to 200 |
